# Experiments:
# MTT assay, CHME3 = type: cell-based, human; settings: human, CHME3 microglia cells
# In short: (§1)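 MTT (thiazolyl blue tetrazolium bromide) assay on LPS-inflamed CHME3 or SVG cells, fourth passage. […] Read-out is percent viable cells, plus a growth-inhibitory IC50 (concentration halving cell growth) for each cell line.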
# human microglia (CHME3) = assay: MTT assay, CHME3; type: cell-based; settings: Homo sapiens, Microglia, read-out: IC50, half concentration of druggable compound to inhibit cell growth
# In short: as §1
# MTT assay, SVG = type: cell-based, human; settings: human, SVG astrocyte cells
# In short: as §1
# [1] = system: astrocyte (SVG) cell-line; assay: MTT assay, SVG; type: cell-based, human; settings: Homo sapiens, Astrocyte, read-out: IC50, half concentration of druggable compound to inhibit cell growth
# In short: as §1
# IL-12 [2] = assay: IL-12 ELISA, LPS-treated CHME3; type: cell-based, human; settings: selected dose
# In short: (§2)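 Human microglia (CHME3) and astrocyte (SVG) lines at fourth passage, inflamed with LPS. […] IL-12 or IFN-γ released into the extracellular medium was quantified with human ELISA kits 12 and 24 h after drug treatment. Controls were inflamed untreated cells and market-drug (Disprin)-treated cells.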
# IL-12 [3] = assay: IL-12 ELISA, LPS-treated SVG; type: cell-based, human; settings: selected dose
# In short: as §2
# IFN-γ [4] = assay: IFN-γ ELISA, LPS-treated CHME3; type: cell-based, human; settings: selected dose
# In short: as §2
# IFN-γ [5] = assay: IFN-γ ELISA, LPS-treated SVG; type: cell-based, human; settings: selected dose
# In short: as §2
structure (smiles),measurement,setting,value
"O=C(/C=C/C=C/c1ccc2c(c1)OCO2)N(CCCO[N+](=O)[O-])c1ccc(CO)cc1 [PA-3′k, 3-((2 E,4 E)-5-(benzo[d][1,3]dioxol-5-yl)-N-(4-(hydroxymethyl)phenyl)penta-2,4-dienamido)propyl nitrate]",viability at 24 h,"MTT assay, CHME3",86.1 ± 2.57%
same,IC50,human microglia (CHME3),0.0678 µg/mL
same,viability at 24 h,"MTT assay, SVG",89.1 ± 1.96%
same,IC50,[1],0.0679 µg/mL
same,IL-12 quantification,IL-12 [2]; 12 h after drug treatment,81.68 ± 4.00
same,IL-12 quantification,IL-12 [2]; 24 h after drug treatment,101.88 ± 5.22
same,IL-12 quantification,IL-12 [3]; 12 h after drug treatment,88.11 ± 2.80
same,IL-12 quantification,IL-12 [3]; 24 h after drug treatment,96.37 ± 2.95
same,IFN-γ quantification,IFN-γ [4]; 12 h after drug treatment,46.35 ± 3.58
same,IFN-γ quantification,IFN-γ [4]; 24 h after drug treatment,54.86 ± 3.41
same,IFN-γ quantification,IFN-γ [5]; 12 h after drug treatment,42.57 ± 3.58
same,IFN-γ quantification,IFN-γ [5]; 24 h after drug treatment,55.81 ± 2.89
